A selection: hits, their analogues and other compounds. The true share with any hit is near 1.7%.
Myeloid diff 2: induction of myeloid progenitor differentiation, primary screen, cell-based, flow cytometry, MLPCN library. ER-HoxA9 myeloid progenitors, lysozyme-GFP differentiation. calls only at 10 µM. actives 1% (n = 360,000). AID 624256, 2012;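 active = normalized GFP-positive differentiation at or above the plate's own cutoff, the solvent-only control mean plus 3 SD; inconclusive = no clear call, values can overlap the other calls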;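 note: cells exposed to compound for four days before flow analysis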
DSG3 Ab inh: inhibitors of pemphigus antibody binding to DSG3, primary screen, biochemical, bead-based, flow cytometry, scFv-GFP; Desmoglein-3 (Homo sapiens), P32926; DSG3-coupled beads, scFv-anti-DSG3-GFP binding; stronger effect = lower value; binding (percent of control), % at 10 µM; actives 0.48% (n = 310,000);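 active = binding more than 3 SD below its plate's average and above zero; inconclusive = below that plate limit but binding exactly zero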;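 note: hits lower antibody fragment binding to DSG3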
Target sequence (P32926 whole entry, looked up, the tested form may be a part): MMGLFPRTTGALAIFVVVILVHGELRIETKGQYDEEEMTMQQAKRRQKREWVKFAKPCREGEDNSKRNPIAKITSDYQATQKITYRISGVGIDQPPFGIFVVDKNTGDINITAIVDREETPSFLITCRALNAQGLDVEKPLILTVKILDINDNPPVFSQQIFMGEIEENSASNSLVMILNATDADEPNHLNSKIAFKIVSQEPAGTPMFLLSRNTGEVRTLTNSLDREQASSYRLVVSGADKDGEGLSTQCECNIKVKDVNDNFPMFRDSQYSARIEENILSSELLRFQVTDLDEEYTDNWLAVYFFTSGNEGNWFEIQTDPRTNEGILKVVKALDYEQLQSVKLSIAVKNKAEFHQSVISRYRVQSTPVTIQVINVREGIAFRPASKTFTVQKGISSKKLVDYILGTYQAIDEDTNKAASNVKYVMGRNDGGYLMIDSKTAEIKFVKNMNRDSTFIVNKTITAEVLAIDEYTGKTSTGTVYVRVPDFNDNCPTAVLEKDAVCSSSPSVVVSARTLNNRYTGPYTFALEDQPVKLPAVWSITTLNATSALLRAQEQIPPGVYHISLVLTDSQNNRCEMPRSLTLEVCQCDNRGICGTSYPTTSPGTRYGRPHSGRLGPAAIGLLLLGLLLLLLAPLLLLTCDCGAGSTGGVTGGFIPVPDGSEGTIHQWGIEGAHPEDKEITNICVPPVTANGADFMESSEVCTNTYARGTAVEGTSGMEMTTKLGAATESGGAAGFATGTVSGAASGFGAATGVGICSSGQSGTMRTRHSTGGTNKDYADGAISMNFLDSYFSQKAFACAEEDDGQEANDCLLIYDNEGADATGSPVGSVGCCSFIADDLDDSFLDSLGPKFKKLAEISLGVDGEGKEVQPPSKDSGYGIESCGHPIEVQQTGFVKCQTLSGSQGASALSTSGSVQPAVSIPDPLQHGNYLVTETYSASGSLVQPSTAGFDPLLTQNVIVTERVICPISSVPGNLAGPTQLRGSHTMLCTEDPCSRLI
Vif imaging: HIV Vif self-association inhibitors, primary screen, imaging, HEK293T, single point | actives 0.35% (n = 340,000) | inhibition, % at 7.49 µM | HEK293T cells, Vif self-association by quenched fluorescence, 24 h; in the data active = inhibition above about 50%, passing the limit was not always enough; inconclusive = no clear call, values can overlap the other calls; inactive = below about 31%
T cell modulator: modulators of CD8 T cell-vesicle binding, primary screen, mouse 2C CD8+ T cells, flow cytometry; 2C CD8+ T cell-vesicle binding; stronger effect = lower value; response (vesicle binding), % at 7 µM; actives 0.068% (n = 330,000);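 active = response, share of CD8 T cells binding vesicles, and their 90th percentile fluorescence all below set limits, cut at about 80% in these data, passing the limit was not always enough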;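 note: values below 100% mean blocked vesicle binding to the CD8+ T cells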
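Incubation: binding step 1.5 h, 37 °C, antibody labelling 20 min, ice; system: murine 2C transgenic CD8+ T lymphocytes; technique: cytometric PE anti-B7-1 and Alexa647 anti-CD8 signals after 1% paraformaldehyde fixation; also added: QL9-charged Drosophila Ld/ICAM-1/B7-1 vesicles; control set: naked versus QL9-loaded vesicles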
* = called active by the depositor; i = inactive; ? = inconclusive; · = not tested or not shown; + = active, no number.

SMILES	Myeloid diff 2	DSG3 Ab inh	Vif imaging	T cell modulator
CCNC(=O)C1(C)CCCN(C(=O)c2ccnc(Cl)c2)C1 (stereo unspecified)	i	·	-1.8	·
CCOC(=O)C1(CCOc2ccccc2)CCN(CC2CC2)CC1	i	99.1	-0.1	210.0
CC(=O)c1ccc(OCC(O)COc2ccc(C(C)=O)cc2)cc1	i	84.0	19.3	367.0
Cc1cc2c(cc1C)-c1nnnn1C(N1CCCCC1)C(=O)N2 (stereo unspecified)	i	·	·	·
COc1ccc(CNC(=O)C2CCN(S(=O)(=O)c3cccc4cccnc34)CC2)cc1	i	102.8	6.8	639.1
CCOC(=O)c1c(-c2ccccc2)csc1NC(=O)/C(C#N)=C/c1ccc(OC)c(OC)c1	+	102.9	11.2	348.5
COc1cc2ccccc2nn1	i	102.0	0.7	389.8
CCCCC(=O)NNC(=O)c1c(O)c2ccccc2[nH]c1=O	i	105.1	0.2	176.4
Cc1ccc(S(=O)(=O)N2CCN(c3ccc(C(F)(F)F)cc3[N+](=O)[O-])CC2)cc1	i	66.8*	-19.8	223.9
CC(C)(C)OC(=O)N[C@H](Cc1ccccc1)C(=O)N1CCC[C@@H]1C(=O)O	i	109.9	5.2	425.8
COc1cccc(CN2CCN(CCc3ccccc3)C(CCO)C2)c1OC (stereo unspecified)	+	104.2	-6.2	308.5
CCOc1ccc(Cl)cc1-c1cc(C(=O)NCCOC)[nH]n1	i	·	11.4	·
CCOC(=O)c1cc(C(=O)c2cc(F)ccc2O)coc1=N	i	92.8	·	702.8
COc1ccc(NC(=O)c2cc(-c3cc(F)ccc3OCC3CCCO3)n[nH]2)c(C)c1 (stereo unspecified)	i	·	·	·
CCOC(=O)c1cc2c(C)nn(-c3ccccc3)c2s1	i	-30.2*	17.8	248.9
CS(=O)(=O)Nc1ccc2c(c1)[C@H]1C[C@H](CC(=O)NCc3ccccc3)O[C@H](CO)[C@H]1O2	i	101.8	-1.2	·
C[C@]12c3[nH]c4cc(-c5ccco5)ccc4c3CCN1C(=O)[C@@H](CC(=O)NCCN1CCOCC1)C[C@@H]2C(=O)N1CCOCC1	+	97.2	·	·
C=C(C(=O)c1ccccc1)C(C)C(=C)C(=O)c1ccccc1	?	103.6	66.8*	355.5
CCOC(=O)c1ccc2c(c1)C1C=CCC1C(C(=O)O)N2 (stereo unspecified)	·	·	·	200.4
CCOCCCNc1nc2c(C)cccn2c(=O)c1/C=C1\SC(=S)N(CC(C)C)C1=O	+	172.4	-5.4	403.5
Cc1ccccc1CN1C(=O)[C@@H]2Cc3c([nH]c4ccccc34)C(C)(C)N2C1=O	i	97.9	104.6*	812.9
COc1cccc(N2CCN(C(=O)c3ccc(CS(=O)c4ccc(C)cc4)o3)CC2)c1 (stereo unspecified)	?	103.5	56.3*	101.7
Fc1ccc(NC(=S)N/N=C/c2ccc(F)c(F)c2)c(F)c1	i	96.3	109.7*	935.8
CC(C)NCCCCOc1cccc(Br)c1	i	132.8	18.0	333.6
OC(CCCN1CCC(O)(c2ccc(Cl)cc2)CC1)c1ccc(F)cc1 (stereo unspecified)	i	93.6	-6.2	151.3
SMILES	Myeloid diff 2	DSG3 Ab inh	Vif imaging	T cell modulator
COc1ccc(-c2cc(NC=O)c3ncc(-c4cccc(C(=O)NCCN(C)C)c4)n3c2)c(OC)c1	+	·	5.0	·
COC(=O)[C@]12CCCCC=C1N(Cc1ccc3c(c1)OCO3)C(=O)[C@H](CC(=O)NCCCN1CCCC1=O)C2	i	·	·	·
COC(=O)c1ccc(-c2sc3nc(N4CCOCC4)c4c(c3c2N)CC(C)(C)OC4)o1	i	38.1*	6.5	203.3
O=C(Nc1ccc(F)c(F)c1)C1CCCN(S(=O)(=O)c2cccc3nonc23)C1 (stereo unspecified)	+	·	-17.5	210.9
COc1ccc(Cl)cc1N(CC(=O)N1CCC(C)CC1)S(C)(=O)=O	i	80.9*	-1.3	443.4
O=C(Cn1nnc(-c2ccc(N3CCOCC3)cc2)n1)OC1CCCCC1	i	60.1*	16.7	308.5
CCOC(=O)C1(C)CCCN(C(=O)c2ccc3ccccc3c2)C1 (stereo unspecified)	i	·	-6.0	·
CCc1nc2ccc(C(=O)N3CCCC(C(N)=O)C3)cn2c1N(CCC(C)C)CCN(C)C (stereo unspecified)	i	·	-9.6	·
CCNCCC(CCC(C)C)c1ccc2c(c1)OCO2 (stereo unspecified)	i	99.5	-5.6	652.0
C=CCNC(=S)/N=c1/ccccn1CCC	+	·	-6.4	218.6

Bioassay records (PubChem BioAssay)
